From ChEMBL document CHEMBL1121416, “Synthesis of potential inhibitors of hypoxanthine-guanine phosphoribosyltransferase for testing as antiprotozoal agents. 1. 7-Substituted 6-oxopurines” (J Med Chem, 1980)

Experiments:
[1] = test system: Plasmodium berghei; assay: Activity against Plasmodium berghei in mice (Mus musculus); format: functional, organism-based
Outline: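 Mice infected with P. berghei; survival time (life span) of treated mice was the read-out.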

[2] = target: T1, Hypoxanthine-guanine phosphoribosyltransferase (Homo sapiens) (UniProt P00492); assay: Ability to inhibit hypoxanthine-guanine phosphoribosyltransferase in crude extracts of H.Ep.-2 cells.
T1 sequence (whole entry): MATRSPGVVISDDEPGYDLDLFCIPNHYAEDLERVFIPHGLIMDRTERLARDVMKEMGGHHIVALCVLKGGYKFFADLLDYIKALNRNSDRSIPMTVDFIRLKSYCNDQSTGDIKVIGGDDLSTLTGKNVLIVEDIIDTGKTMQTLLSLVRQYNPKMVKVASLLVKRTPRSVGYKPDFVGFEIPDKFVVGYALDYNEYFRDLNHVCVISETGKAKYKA
Also: test concentration or dose not given here.

SMILES	Activity [2]	Activity [1]
OCCn1cnc2ncnc(O)c21	No inhibition	Not significant
[N-]=[N+]=NCCn1cnc2nc(N)nc(O)c21	No inhibition	Not significant
[N-]=[N+]=NCC(O)Cn1cnc2nc(N)nc(O)c21 (stereo not drawn)	No inhibition	Not significant
Nc1nc(O)c2c(ncn2Cc2cccc(NC(=O)CBr)c2)n1	No inhibition	Not significant
Nc1nc(O)c2c(ncn2CC(O)CNC(=O)c2ccc(S(=O)(=O)F)cc2)n1 (stereo not drawn)	No inhibition	Not significant
O=[N+]([O-])c1ccc(Cn2cnc3ncnc(O)c32)cc1	No inhibition	Not significant
Nc1nc(O)c2c(ncn2CCNC(=O)c2cccc(S(=O)(=O)F)c2)n1	No inhibition	Not significant
Nc1nc(O)c2c(ncn2CCNC(=O)CBr)n1	No inhibition	Not significant
Nc1nc(O)c2c(ncn2CC(O)CNC(=O)c2cccc(S(=O)(=O)F)c2)n1 (stereo not drawn)	No inhibition	Not significant
Nc1nc(O)c2c(ncn2Cc2cccc(NC(=O)c3ccc(Cl)cc3)c2)n1	No inhibition	Not significant
O=C(Nc1ccc(Cn2cnc3ncnc(O)c32)cc1)c1ccc(S(=O)(=O)F)cc1	No inhibition	Not significant
NCCn1cnc2nc(N)nc(O)c21	No inhibition	Not significant
Nc1nc(O)c2c(ncn2CC(O)CNC(=O)CBr)n1 (stereo not drawn)	No inhibition	Not significant
Nc1cccc(Cn2cnc3ncnc(O)c32)c1	No inhibition	Not significant
Nc1nc(O)c2c(ncn2CC(O)CCl)n1 (stereo not drawn)	No inhibition	Not significant
Nc1nc(O)c2c(ncn2Cc2ccc([N+](=O)[O-])cc2)n1	No inhibition	Not significant

SMILES	Activity [2]	Activity [1]
Nc1nc(O)c2c(ncn2Cc2cccc(NC(=O)c3ccc(S(=O)(=O)F)cc3)c2)n1	No inhibition	Not significant
CCOC(=O)/C=C/Cn1cnc2nc(N)nc(O)c21	No inhibition	Not significant
Oc1ncnc2ncn(CC(O)CCl)c12 (stereo not drawn)	No inhibition	Not significant
Nc1cccc(Cn2cnc3nc(N)nc(O)c32)c1	No inhibition	Not significant
Nc1nc(O)c2c(ncn2Cc2cccc(NC(=O)c3cccc(S(=O)(=O)F)c3)c2)n1	No inhibition	Not significant
Nc1nc(O)c2c(n1)nc(Cl)n2CCCl	No inhibition	Not significant
Nc1nc(O)c2c(ncn2CCCl)n1	No inhibition	Not significant
Nc1nc(O)c2c(ncn2Cc2ccc(NC(=O)c3ccc(S(=O)(=O)F)cc3)cc2)n1	No inhibition	Not significant
Nc1nc2c(ncn2[C@@H]2O[C@H](CO)[C@@H](O)[C@H]2O)c(=O)[nH]1	No inhibition	Not significant
O=C(Nc1ccc(Cn2cnc3ncnc(O)c32)cc1)c1cccc(S(=O)(=O)F)c1	No inhibition	Not significant
Nc1nc(O)c2c(ncn2CC(O)CN2C(=O)c3ccccc3C2=O)n1 (stereo not drawn)	No inhibition	Not significant
Nc1nc(O)c2c(n1)[n+](C1O[C@H](CO)[C@@H](O)[C@H]1O)cn2CCO (stereo partly drawn)	No inhibition	Not significant
Nc1nc(O)c2c(ncn2CC(O)CNC(=O)c2ccc(Cl)cc2)n1 (stereo not drawn)	No inhibition	Not significant
Nc1nc(O)c2c(ncn2Cc2ccc(NC(=O)c3cccc(S(=O)(=O)F)c3)cc2)n1	No inhibition	Not significant
Nc1nc(O)c2c(ncn2Cc2ccc(NC(=O)CBr)cc2)n1	No inhibition	Not significant
Nc1nc(O)c2c(ncn2CCNC(=O)c2ccc(S(=O)(=O)F)cc2)n1	No inhibition	Not significant

The next lines start with results.

Activity [2]	SMILES	Activity [1]
No inhibition	Nc1nc(O)c2c(ncn2CCO)n1	Not significant
No inhibition	O=C(CBr)Nc1ccc(Cn2cnc3ncnc(O)c32)cc1	Not significant
No inhibition	Nc1nc(O)c2c(ncn2CCNC(=O)c2ccc(Cl)cc2)n1	Not significant
No inhibition	Nc1nc(O)c2c(ncn2Cc2cccc([N+](=O)[O-])c2)n1	Not significant
No inhibition	OCC(O)Cn1cnc2ncnc(O)c21 (stereo not drawn)	Not significant
No inhibition	O=C(Nc1ccc(Cn2cnc3ncnc(O)c32)cc1)c1ccc(Cl)cc1	Not significant
No inhibition	O=C1c2ccccc2C(=O)N1CC(O)Cn1cnc2ncnc(O)c21 (stereo not drawn)	Not significant
No inhibition	NCC(O)Cn1cnc2nc(N)nc(O)c21 (stereo not drawn)	Not significant
No inhibition	CC(=O)OCC1OC([n+]2cn(CCO)c3c(O)nc(N)nc32)C(OC(C)=O)C1OC(C)=O (stereo not drawn)	Not significant
No inhibition	Nc1ccc(Cn2cnc3nc(N)nc(O)c32)cc1	Not significant
No inhibition	Nc1nc(O)c2c(ncn2CC(O)CO)n1 (stereo not drawn)	Not significant
No inhibition	Nc1nc(O)c2c(ncn2CCCS(=O)(=O)O)n1	Not significant
No inhibition	Nc1ccc(Cn2cnc3ncnc(O)c32)cc1	Not significant
No inhibition	CC(=O)OC[C@H]1O[C@@H](N2C=NC3C(=O)N=C(N)N=C32)[C@H](OC(C)=O)[C@@H]1OC(C)=O (stereo partly drawn)	Not significant
No inhibition	Nc1nc(O)c2c(ncn2CC=O)n1	Not significant
No inhibition	Nc1nc(O)c2c(ncn2Cc2ccc(NC(=O)c3ccc(Cl)cc3)cc2)n1	Not significant
No inhibition	O=[N+]([O-])c1cccc(Cn2cnc3ncnc(O)c32)c1	Not significant
